Compound activity (PubChem)
CAL PDZ FP-1: CAL PDZ peptide-binding inhibitors, primary screen, biochemical, fluorescence polarization, Cer-tagged CAL PDZ, HTS; Golgi-associated PDZ and coiled-coil motif-containing protein (Homo sapiens), Q9HD26; purified CAL PDZ, TMR-peptide fluorescence polarization, 1 h; inhibition, % at 20 µM; actives 0.02% (n = 330,000);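 active = highest replicate inhibition of at least 40%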;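 also: plate controls were DMSO neutral control wells for no effect and unlabeled competitor peptide control wells for full effect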
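Material: tagged CAL PDZ protein CerCALP, purified; buffer or medium: sodium phosphate/NaCl buffer pH 7.4 with TCEP, IgG, Thesit; also added: fluorescent TMR peptide probe; schedule: 1 h incubation at room temperature before polarization reading; technique: fluorescence polarization from S- and P-plane intensities, G-factor corrected; control set: unlabelled peptide and DMSO controls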
PvdQ acylase: P. aeruginosa PvdQ acylase inhibitors, primary screen, biochemical, fluorescence, plate reader and imaging, single point; PvdQ acylase [Pseudomonas aeruginosa LESB58]; purified PvdQ acylase; inhibition, % at 10 µM; actives 0.063% (n = 340,000); AID 488965, 2010; in the data active = inhibition above about 30%, passing the limit was not always enough;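 also: 0% = vehicle neutral wells and 100% = reference inhibitor wells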
Glyco luc inh: increase of ERlucT glycosylation luciferase signal, primary screen, N-linked glycosylation inhibitor project, D54 ERlucT cells, luminescence, set 2 | AID 588692, 2011 | actives 0.23% (n = 360,000) | D54 ERlucT glycosylation luciferase reporter, 24 h; percent of 100 nM tunicamycin response | reporter increase, % at 12.5 µM;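 active = mean luciferase reporter signal, scaled so untreated is 0 and the glycosylation-blocking control 100, at or above a set limit in every replicate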;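 also: luciferase carries N-glycosylation sites so blocking glycosylation raises the light; 0% = median of neutral control wells and 100% = median of 100 nM tunicamycin wells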
Vif imaging: HIV Vif self-association inhibitors, primary screen, imaging, HEK293T, single point | HEK293T cells, Vif self-association by quenched fluorescence, 24 h | inhibition, % at 7.49 µM | actives 0.35% (n = 340,000); in the data active = inhibition above about 50%, passing the limit was not always enough
CAL PDZ FP-2: untagged CAL PDZ binding inhibitors, primary screen, biochemical, fluorescence polarization, HTS; inhibition, % at 24.9 µM; actives 0.92% (n = 300,000); purified CAL PDZ, TMR-peptide fluorescence polarization, 1 h; Golgi-associated PDZ and coiled-coil motif-containing protein (Homo sapiens), Q9HD26;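 active = mean inhibition of at least 30% with at least half of replicates also reaching 30%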;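 also: 0% = DMSO neutral control and 100% = excess unlabeled competitor peptide PRC23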
CDK5 p35 inh: inhibitors of human CDK5/p35 kinase, primary screen, biochemical, single concentration; Recombinant CDK5/p35, ADP-Glo luminescence, 60 min; actives 0.01% (n = 330,000); Cyclin-dependent kinase 5 (Homo sapiens) + Cyclin-dependent kinase 5 activator 1 (Homo …; inhibition, % at 10 µM;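 active = highest replicate inhibition of at least 50% and at least 75% of replicates reaching 50%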;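 also: plate controls were DMSO neutral control for no effect and GW8510 at 10 µM for full effect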
Target sequence (Q00535 whole entry, looked up): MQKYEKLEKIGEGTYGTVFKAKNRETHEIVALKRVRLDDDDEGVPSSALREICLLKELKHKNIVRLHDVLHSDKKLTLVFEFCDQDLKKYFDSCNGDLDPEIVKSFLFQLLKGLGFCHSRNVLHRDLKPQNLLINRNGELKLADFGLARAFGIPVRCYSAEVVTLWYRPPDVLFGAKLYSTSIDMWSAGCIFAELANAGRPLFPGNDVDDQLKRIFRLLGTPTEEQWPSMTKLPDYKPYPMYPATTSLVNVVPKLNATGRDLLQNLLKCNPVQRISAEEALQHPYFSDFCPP
Target sequence (Q15078 whole entry, looked up): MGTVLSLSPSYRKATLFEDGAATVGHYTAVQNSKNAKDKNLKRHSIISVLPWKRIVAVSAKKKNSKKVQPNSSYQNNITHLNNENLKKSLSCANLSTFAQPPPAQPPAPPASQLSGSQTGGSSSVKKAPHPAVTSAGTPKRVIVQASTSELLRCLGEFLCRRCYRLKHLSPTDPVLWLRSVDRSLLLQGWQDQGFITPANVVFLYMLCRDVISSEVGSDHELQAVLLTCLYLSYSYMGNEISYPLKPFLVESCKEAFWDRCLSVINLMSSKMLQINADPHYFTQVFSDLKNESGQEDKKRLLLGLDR
An asterisk follows results filed as active; · = no result given; + = active, no number. Shown are actives, neighbours in structure and some others; about 1.4% of the full set was active somewhere.

SMILES | CAL PDZ FP-1 | PvdQ acylase | Glyco luc inh | Vif imaging | CAL PDZ FP-2 | CDK5 p35 inh
COc1ccc(-n2nnc3c(=O)n(CC(=O)N4CCCc5ccccc54)cnc32)cc1 | -1 | -11 | -1 | 3 | -8 | 1
COc1ccc(-c2csc(C(C)(O)c3ccc(F)c(F)c3)n2)cc1 (stereo unspecified) | · | · | -2 | -14 | · | ·
Cc1ccc(S(=O)(=O)N(C)C)cc1NC(=S)N1CCc2ccccc21 | -2 | -5 | 2 | 3 | 49* | 0
O=C(Nc1ccc(NC(=S)NC(=O)c2ccco2)cc1)c1ccc(Br)cc1 | · | · | 0 | 53* | · | ·
COc1ccc(C2(c3ccc(OC)cc3)NC(=O)N(CC(=O)Nc3ccc(OC)c(OC)c3)C2=O)cc1 | -1 | -6 | -1 | 1 | 51* | 0
CC(=O)c1cnc(-c2ccccc2Cl)s1 | -3 | 1 | -1 | 57* | -5 | -1
COc1cccc(NC(=S)N2CCn3c(nc4ccccc43)C2)c1 | -2 | 2 | -1 | 13 | -3 | 2
CC(=O)OC[C@H]1O[C@@H](Oc2cc3ccc(=O)oc3cc2OC(C)=O)[C@H](OC(C)=O)[C@@H](OC(C)=O)[C@@H]1OC(C)=O | 1 | -9 | 3 | · | 5 | -1
CCC(=O)Nc1cccc(NC(=O)c2ccc3c(c2)OCO3)c1 | -1 | -16 | 2 | 10 | 50* | 0
CCN1CCN(CCCNC(=O)C2CCCN(c3nc4c(C)cc(C)cc4s3)C2)CC1 (stereo unspecified) | -1 | -4 | 7 | -6 | -4 | -1
Cc1onc(-c2c(Cl)cccc2Cl)c1C(=O)N1CCN(c2ncccn2)CC1 | 1 | -11 | 1 | · | 51* | -1
C[N+]1(CC(=O)OC2CCCCCCCCCCC2)CCCC1 | -1 | -17 | -1 | -2 | 97* | -2
Cc1cc2nc(/C(C#N)=C/c3ccncc3)[nH]c2cc1C | 15 | -10 | 18 | 4 | 107* | 1
COc1ccc(NC(=O)c2sc3nc(-c4cccnc4)ccc3c2N)cc1 | -4 | -9 | 1 | 92* | 9 | -2
Oc1ccccc1C=NCCCCCCN=Cc1ccccc1O | 0 | -8 | -3 | 4 | + | 1
CC1Cc2ccccc2N1C(=O)COC(=O)c1ccccc1NCCO (stereo unspecified) | -1 | -12 | -2 | 66* | 0 | -2
COc1ccc(C(=O)CC(C(=O)O)c2ccc(OC)c(OC)c2)cc1OC (stereo unspecified) | · | · | 2 | 2 | · | ·
O=C1NC(NS(=O)(=O)c2ccccc2)(C(F)(F)F)C(=O)N1c1cccc(Cl)c1 (stereo unspecified) | 1 | 10 | 0 | -7 | -3 | 0
CCSc1nsc(NC(=O)Nc2cccc(F)c2)n1 | 8 | -10 | -16 | -24 | 70* | -1
Cc1ccc2c(c1)C(=C(C#N)C#N)CCN2 | -1 | -9 | 1 | -12 | 39* | 4
CC1CC(C)CN(C(=O)CN2C(=O)NC3(CCCCCC3)C2=O)C1 (stereo unspecified) | -1 | -10 | 0 | -9 | · | -2
COc1cccc(-c2cc(C(=O)NCc3ccco3)c3ccccc3n2)c1 | -4 | -6 | 2 | -3 | -1 | 1
Cc1ccc(CNc2nc(N)c([N+](=O)[O-])c(NCCO)n2)cc1 | 0 | -14 | 9 | -2 | 62* | 0
COc1ccc(N(C)S(=O)(=O)c2cccc(C(=O)NCC(c3cccs3)N(C)C)c2)cc1 (stereo unspecified) | -3 | -6 | -2 | 0 | 1 | -2
O=C(CNS(=O)(=O)c1cccc(Br)c1)NCCCc1ccccc1 | -1 | -9 | 1 | -12 | 44* | 0
SMILES | CAL PDZ FP-1 | PvdQ acylase | Glyco luc inh | Vif imaging | CAL PDZ FP-2 | CDK5 p35 inh
COc1ccc(-c2c(NC(C)=O)n(C)c3ccccc3c2=O)cc1 | 17 | -11 | 4 | 10 | 45* | -1
CCCNC(=O)C(CC)NC(=O)c1cccc([N+](=O)[O-])c1 (stereo unspecified) | -1 | -4 | 3 | 15 | 2 | -1
Cn1c(-c2ccccc2)cc(=O)n1-c1ccccc1 | 0 | -3 | -1 | -10 | 4 | 1
O=c1c(Br)c(Br)cnn1-c1ccccc1 | -1 | -1 | -16 | 2 | 32* | 0
CCNCC(=O)N1c2ccccc2CCc2ccc(NC(=O)OCC)cc21 | -1 | 6 | -1 | 49 | -4 | 2
c1ccc(COC2COC3C(OCc4ccccc4)COC23)cc1 (stereo unspecified) | -1 | -4 | 0 | 17 | -3 | 0
Cc1ccc(Cl)cc1N1CCN(C(=O)Cc2csc(Nc3nc(=S)[nH]c4ccccc34)n2)CC1 | -3 | -11 | 2 | 5 | -2 | -1
COc1ccccc1N(CN1CCCC1=O)C(=O)c1ccccc1F | 1 | 2 | 1 | 4 | -1 | -1
CCN(CC)c1nc(Nc2ccccc2)nc(Oc2ccc(=O)[nH]n2)n1 | -3 | -2 | -2 | -8 | · | -2
O=C(c1ccc(NC2=NC3CS(=O)(=O)CC3S2)cc1)N1CCN(c2ccccc2)CC1 (stereo unspecified) | -1 | -15 | 1 | -1 | 2 | -2
CC1CCC(C(C)C)C(OCC(O)CNC(C)(C)C)C1 (stereo unspecified) | 0 | -18 | -1 | -16 | 80* | -1
COc1cc(/C=N/Nc2nc3ccccc3s2)ccc1OC(=O)c1ccccc1F | -2 | -7 | -8 | 0 | 72* | -3
O=C(CSc1nnc(COc2ccc(Cl)cc2)o1)N(c1ccccc1)C1CCS(=O)(=O)C1 (stereo unspecified) | · | · | -2 | -19 | · | ·
CSc1nc2c(c(=O)[nH]1)C(c1cccs1)C1=C(CCCC1=O)N2 (stereo unspecified) | -1 | -13 | -1 | -1 | 32* | ·
CCCc1nnc(NC(=O)CCC(=O)NC2CCCCCC2)s1 | -2 | -5 | 0 | 6 | -2 | 1
Cc1ccc2nc(/C(C#N)=C/c3cn[nH]c3-c3ccc(F)cc3)[nH]c2c1 | -4 | -15 | 32* | -27 | -1 | 3
Cc1cc(C)cc(NC(=O)CCc2nc3sc4c(c3c(=O)[nH]2)CCCC4)c1 | -2 | -13 | -4 | 151* | 25 | 1
COc1ccc(S(=O)(=O)N2CCN(C(=O)c3cc(C)nc4ccccc34)CC2)cc1OC | 0 | -8 | 3 | 3 | -7 | 0
CCOC(=O)C1CCCN(CC(=O)Nc2c(C(=O)OC)[nH]c3ccc(Cl)cc23)C1 (stereo unspecified) | -1 | -13 | -2 | 61* | -1 | 0
CS(=O)(=O)c1ncc(Cl)c(C(=O)Nc2ccc(N3CCOCC3)cc2)n1 | -2 | -10 | -15 | 11 | -4 | -1
COc1ccc(Cn2cc3c(-c4ccc(F)cc4)nnc-3c3cc(OC)c(OC)cc32)cc1 | 8 | -2 | -16 | 183 | · | 0
